Source: ChEMBL document CHEMBL2010694, “Indolyl and dihydroindolyl N-glycinamides as potent and in vivo active NPY5 antagonists” (Bioorg Med Chem Lett, 2012)

Assays:
Brain = assay: Drug uptake in Sprague-Dawley rat brain at 10 mg/kg, po by LC-MS/MS analysis; assay type: ADME, organism-based; parameters: dose 10 mg/kg, route oral; conditions: in vivo, read-out: Drug uptake
In short: (§1)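 Male Sprague-Dawley rats (300–350 g), femoral artery cannulated; single 10 mg/kg oral dose in an appropriate vehicle, N = 3. Blood taken predose, 1, 2 and 4 h; brains then collected and stored at -80 °C. Equal portions of plasma or homogenized brain from the three rats pooled per time point, protein precipitated, quantified by LC/MS/MS.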

Plasma = assay: Plasma concentration in Sprague-Dawley rat at 10 mg/kg, po by LC-MS/MS analysis; assay type: ADME, organism-based; parameters: dose 10 mg/kg, route oral; conditions: in vivo; in short: as §1
[1] = molecular target: T1, Neuropeptide Y receptor type 5 (Homo sapiens, UniProt Q15761); assay: Displacement of [125I]peptide YY from human NPY5 receptor
T1 sequence (Q15761 whole entry): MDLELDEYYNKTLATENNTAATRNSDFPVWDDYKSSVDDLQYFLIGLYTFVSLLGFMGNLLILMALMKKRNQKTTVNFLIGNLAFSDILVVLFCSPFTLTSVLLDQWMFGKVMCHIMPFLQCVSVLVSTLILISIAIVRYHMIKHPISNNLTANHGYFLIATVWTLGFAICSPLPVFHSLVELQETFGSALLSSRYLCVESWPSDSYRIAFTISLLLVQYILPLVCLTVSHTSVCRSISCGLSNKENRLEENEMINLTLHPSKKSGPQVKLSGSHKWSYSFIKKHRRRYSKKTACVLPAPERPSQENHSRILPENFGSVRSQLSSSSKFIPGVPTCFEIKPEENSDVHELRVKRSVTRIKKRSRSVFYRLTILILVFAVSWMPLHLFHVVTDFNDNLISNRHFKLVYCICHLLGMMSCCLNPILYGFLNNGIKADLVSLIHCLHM

Liver microsomes [2] = assay: Intrinsic clearance in human liver microsomes at 1 uM by LC/MS analysis; assay type: ADME, Microsome
In short: (§2)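 Compound incubated with human or rat liver microsomes; reaction quenched with acetonitrile, centrifuged, and remaining drug in supernatant measured by LC/MS to estimate T1/2, from which intrinsic clearance was derived.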

Liver microsomes [3] = assay: Intrinsic clearance in rat liver microsomes at 1 uM by LC/MS analysis; assay type: ADME, Microsome; in short: as §2

concentration (Brain) [nM] | concentration (Plasma) [nM] | Ki [1] [nM] | CLH (Liver microsomes [2]) [L/min] | CLH (Liver microsomes [3]) [mL/min] | SMILES
105 | 1520 | 1.5 | 4.5 | 39 | CC(C)S(=O)(=O)NC[C@H]1CC[C@H](NC(=O)CN2CCc3c2ccc(F)c3F)CC1
328 | 2080 | 0.9 | 2.5 | 28 | CC(C)S(=O)(=O)NC[C@H]1CC[C@H](NC(=O)Cn2ccc3cc(F)c(F)cc32)CC1
81 | 460 | 1.5 | 1 | 27 | CC(C)S(=O)(=O)NC[C@H]1CC[C@H](NC(=O)Cn2ccc3ccccc32)CC1
17 | 877 |  | 0.8 | 40 | CC(C)S(=O)(=O)NC[C@H]1CC[C@H](NC(=O)CN2C(=O)CCc3cc(Cl)ccc32)CC1
 | 480 |  | 0.5 | 15 | CC(C)S(=O)(=O)NC[C@H]1CC[C@H](NC(=O)CN2C(=O)COc3cc(Cl)ccc32)CC1
7 | 24 | 1.8 | 5.8 | 7.1 | CC(C)S(=O)(=O)NC[C@H]1CC[C@H](NC(=O)CCN2CCc3ccccc32)CC1
54 | 2560 | 12 | 0.5 | 3.4 | CC(C)S(=O)(=O)NC[C@H]1CC[C@H](NC(=O)Cc2c[nH]c3ccccc23)CC1
49 | 242 | 8.9 | 1.1 | 49 | Cc1cc2ccccc2n1CC(=O)N[C@H]1CC[C@H](CNS(=O)(=O)C(C)C)CC1
134 | 157 | 1 | 2.6 | 37 | CC(C)S(=O)(=O)NC[C@H]1CC[C@H](NC(=O)Cn2ccc3ccc(Cl)cc32)CC1
50 | 417 | 1.1 | 14 | 205 | CC(C)S(=O)(=O)NC[C@H]1CC[C@H](NC(=O)CN2CC(C)(C)c3cc(Cl)ccc32)CC1
17 | 296 | 2 | 1.2 | 22 | CC(C)S(=O)(=O)NC[C@H]1CC[C@H](NC(=O)Cc2cn(C)c3ccccc23)CC1
11 | 870 | 0.9 | 1 | 12 | CC(C)S(=O)(=O)NC[C@H]1CC[C@H](NC(=O)Cn2c(=O)sc3cc(Cl)ccc32)CC1
43 | 769 | 5.6 | 0.4 | 8.7 | CC(C)S(=O)(=O)NC[C@H]1CC[C@H](NC(=O)Cn2ccc3cc(C#N)ccc32)CC1
 |  | 1.2 |  |  | CC(C)S(=O)(=O)NC[C@H]1CC[C@H](NC(=O)Cn2ccc3ccc(F)cc32)CC1
19 | 1640 | 10 | 0.5 | 1.9 | CC(C)S(=O)(=O)NC[C@H]1CC[C@H](NC(=O)Cn2c(=O)oc3ccccc32)CC1
 |  | 1.7 |  |  | CC(C)S(=O)(=O)NC[C@H]1CC[C@H](NC(=O)Cn2ccc3c(Cl)cccc32)CC1
88 | 498 |  | 2.8 | 36 | CC(C)S(=O)(=O)NC[C@H]1CC[C@H](NC(=O)CN2CCCc3cc(Cl)ccc32)CC1
 |  | 0.9 |  |  | CC(C)S(=O)(=O)NC[C@H]1CC[C@H](NC(=O)Cn2ccc3cccc(Cl)c32)CC1
 | 428 |  | 2.9 | 35 | CC(C)S(=O)(=O)NC[C@H]1CC[C@H](NC(=O)CN2CCOc3cc(Cl)ccc32)CC1
